Most compounds without a hit are left out; they make up all but 2.2% or so of the library.
MT stabilize HCS: stabilizes microtubules in HeLa cells; HeLa tubulin immunostaining HCS, 24 h; share of cells brighter than vehicle mean+2SD; 200,000 compounds, 0.83% hits; AID 2205; % tubulin-high responders, % at 10 µM;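 active = plate Z-score above 3 for both tubulin-high and condensed-nucleus cell shares, with cell loss under 80%, at 10 µM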;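 note: anti alpha tubulin signal scored within the nucleus-defined area of each cell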
BaF3 parental: counter-screen for JAK2V617F inhibitors: parental Ba/F3 viability inhibitors; CellTiter-Glo ATP luminescence; inhibition, % at 5.6 µM; 220,000 compounds, 1.1% hits; AID 1486;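 active = inhibition above a per-campaign cutoff, the mean inhibition of all tested compounds plus 3 SD, cut at about 27% in these data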
b-catenin transl: modulators of beta-catenin nuclear translocation; HeLa beta-catenin nuclear translocation, immunofluorescence imaging; nuclear translocation activity, % at 5 µM; 190,000 compounds, 0.3% hits;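 active = nuclear translocation activity above 50% at 5 µM, with a well cell count of 50 or more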;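 note: per-cell ratio of nuclear to cytoplasmic median beta-catenin stain intensity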
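Assay system: human HeLa cells, native beta-catenin; doses: 5 µM primary, 0.02–20 µM confirmation; incubation: compound treatment 24 h, 37°C, 5% CO2; technique: fluorescence imaging of beta-catenin antibody stain plus DAPI; measure: % activation, nuclear-to-cytoplasmic median beta-catenin signal ratio per cell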
APP 5UTR inh: APP translation inhibition | SH-SY5Y APP 5'UTR-luciferase reporter, luminescence | inhibition, % at 2 µM | 190,000 compounds, 0.82% hits | AID 1285;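 active = inhibition above a set limit, derived from the sample mean plus 3 SD, cut at about 45% in these data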
IEC-6 tox: IEC-6 cytotoxicity, counter-screen for KLF5 inhibitors; luminescence viability; inhibition, % at 5 µM; 290,000 compounds, 0.78% hits; AID 1825; in the data active = inhibition above about 22%
Ba/F3 V617F tox: reduce viability of Ba/F3 cells dependent on JAK2V617F | inhibition, % at 5.6 µM | Ba/F3 EpoR-JAK2V617F viability, ATP luminescence | 220,000 compounds, 1.1% hits;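 active = inhibition above the campaign mean plus 3 SD over all tested compounds, cut at about 24% in these data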;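 note: cytokine-independent growth of Ba/F3 cells driven by EpoR plus mutant JAK2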
Each line names hits and unclear results; the compound was inactive in the other large screens.

CCOC(=O)n1cc(-c2cnc(CNC(=O)C(C)(c3ccccc3)c3ccccc3)o2)c2ccccc21	none
CC(=O)N(Cc1ccc(F)cc1)C1=C(NCc2ccccc2)C(=O)c2ccccc2C1=O	BaF3 parental 48, APP 5UTR inh 65
COC(=O)c1cn(C(=O)c2ccc(C)cc2)c2ccccc12	none
COc1ccccc1OCC(=O)N1CCN(C(=O)c2ccco2)CC1	none (no result: MT stabilize HCS, BaF3 parental, b-catenin transl, APP 5UTR inh, Ba/F3 V617F tox)
CCOc1ccccc1C(=O)N(CCC(=O)OC)c1ccccn1	none
CCOc1ccc(OCc2cccc(C(=O)N3CCOCC3)c2)cc1	APP 5UTR inh 47.8 (no result: b-catenin transl)
O=C(Nc1ncc(Cc2ccc(SC(F)F)cc2)s1)c1ccccc1	MT stabilize HCS 34, APP 5UTR inh 86
O=C(C1=C[C@@H](c2csc3ccccc23)C[C@@H](OCc2ccc(CO)cc2)O1)N1CCN(Cc2ccc3c(c2)OCO3)CC1	MT stabilize HCS 22
COC(=O)Cc1c(C)c2ccc(OCc3nn[nH]n3)cc2oc1=O	APP 5UTR inh 78.0
Cc1cc(NC(=O)CSc2nc3c(C)c(C)ccc3cc2C)no1	none (no result: MT stabilize HCS, BaF3 parental, b-catenin transl, APP 5UTR inh, Ba/F3 V617F tox)
CCn1cc(C(=O)N2CCN(c3ccc(OC)cc3)CC2)c2cc(OC)c(OC)cc2c1=O	none
Cc1ccc(C(=O)N2CCOCC2)c(F)c1F	BaF3 parental 90
C=C(c1ccc(OC)cc1)c1ccc(OC)cc1	b-catenin transl 88
COc1cc2c(cc1OC)C(C)N(C(=O)c1c(C)noc1C)CC2 (centres undefined)	none (no result: MT stabilize HCS, APP 5UTR inh)
CCOC(=O)c1c(C)[nH]c(C)c1S(=O)(=O)N1CCN(C(=O)c2ccco2)CC1	none (no result: MT stabilize HCS, BaF3 parental, b-catenin transl, APP 5UTR inh, Ba/F3 V617F tox)
Cc1[nH]c2ccccc2c1/C=C/c1nc2ccccc2c(=O)[nH]1	none (no result: MT stabilize HCS, APP 5UTR inh)
O=C(Nc1ccc2cn[nH]c2c1)c1c(Cl)cccc1Cl	none
N#C/C(=C\c1ccc(OCc2ccc(C(=O)O)cc2)cc1)C(=O)N1CCOCC1	APP 5UTR inh 56
CCOC(=O)c1c(C)[nH]c(-c2csc(N)n2)c1C	APP 5UTR inh 73
CSc1nc(O)c(/C=C2\C=Nc3ccccc32)[nH]1	none
Cc1nc2c3cc(F)ccc3n(Cc3ccccc3F)c2s1	MT stabilize HCS 27
CC[n+]1c(/C=C/c2ccc(OC)c(OC)c2)ccc2ccccc21	none (no result: MT stabilize HCS, BaF3 parental, b-catenin transl, APP 5UTR inh, Ba/F3 V617F tox)
COc1ccc(C(=O)N/C(=C\c2cn(C)c3ccccc23)C(=O)N2CCOCC2)cc1	none (no result: MT stabilize HCS, BaF3 parental, b-catenin transl, APP 5UTR inh, Ba/F3 V617F tox)
COC(=O)CCn1nnc(-c2ccc(C(C)C)cc2)n1	APP 5UTR inh 76.7
Cc1nc2c3ccccc3n(Cc3ccccc3F)c2s1	none
CC(CC(=O)NCCc1ccc(Cl)cc1)S(=O)(=O)c1ccc2c(c1)NC(=O)CO2 (centres undefined)	none (no result: MT stabilize HCS, BaF3 parental, b-catenin transl, APP 5UTR inh, Ba/F3 V617F tox)
CCOc1ccc(/C=N/NC(=O)c2[nH]c3ccc(C)cc3c2C)cc1	none (no result: MT stabilize HCS, BaF3 parental, b-catenin transl, APP 5UTR inh, Ba/F3 V617F tox)
COc1ccc(N2CC(O)(c3ccc(C)cc3)[N+]3=C2CCCC3)cc1 (centres undefined)	BaF3 parental 49.5, Ba/F3 V617F tox 44.8
COc1cccc2cc(-c3cn4ccc(C)cc4n3)c(=O)oc12	none (no result: b-catenin transl)
CCNc1nc(OC)nc(N(OC)S(=O)(=O)c2ccc(C)cc2)n1	none (no result: MT stabilize HCS, BaF3 parental, b-catenin transl, APP 5UTR inh, Ba/F3 V617F tox)
COc1cc(C(=O)N2CCCc3ccccc32)cc(OC)c1OC	MT stabilize HCS 38.7, b-catenin transl 53.3
CCOc1[nH]n(-c2ccccc2)c(=O)c1C=NCc1ccncc1	APP 5UTR inh 49
Cc1ccc(S(=O)(=O)Cn2nnnc2C(CC(C)C)N2CCN(C3CCCC3)CC2)cc1 (centres undefined)	none (no result: MT stabilize HCS, BaF3 parental, b-catenin transl, APP 5UTR inh, Ba/F3 V617F tox)
CCOc1cc2[nH]c(=S)n(Cc3ccc(C(=O)O)cc3)c(=O)c2cc1OCC	none (no result: MT stabilize HCS, BaF3 parental, b-catenin transl, APP 5UTR inh, Ba/F3 V617F tox)
Cc1cccnc1NC(=O)CCNS(=O)(=O)c1ccc2c(c1)c(=O)n(C)c(=O)n2C	none
COc1ccc(S(=O)(=O)N2CCCc3ccccc32)cc1OC	none (no result: MT stabilize HCS, APP 5UTR inh)
C/C(=C1/SC(N2CCCC2)=NC1=O)c1ccc(Br)cc1	BaF3 parental 27.8, Ba/F3 V617F tox 33.8
CCc1ccc(NC(=S)N(CCCN2CCN(C)CC2)Cc2cccs2)cc1	none
O=C(Cc1cccs1)N/N=C/C(Br)=C/c1ccccc1	none
Cc1ccc(N(CC(=O)NCc2ccc(F)cc2)S(=O)(=O)c2c(C)n[nH]c2C)cc1	none (no result: MT stabilize HCS, BaF3 parental, b-catenin transl, APP 5UTR inh, Ba/F3 V617F tox)
O=C1C(Cl)=C(Nc2ccc3cn[nH]c3c2)C(=O)c2ccccc21	BaF3 parental 107.0, IEC-6 tox 100.8, Ba/F3 V617F tox 98.2 (no result: MT stabilize HCS, APP 5UTR inh)
CCOc1cc2c(cc1OCC)C(c1ccc(OC)c(OC)c1)N(c1ccc(C(=O)O)cc1)C(=O)C2 (centres undefined)	none
COCCCN(Cc1cccs1)S(=O)(=O)c1csc(C(N)=O)c1	none (no result: MT stabilize HCS, BaF3 parental, b-catenin transl, APP 5UTR inh, Ba/F3 V617F tox)
NC(=S)n1[nH]c(-c2ccc([N+](=O)[O-])cc2)c(N=Nc2ccccc2[N+](=O)[O-])c1=O	BaF3 parental 46
CC(=O)Nc1ccc(NC2=C(Cl)C(=O)c3ccccc3C2=O)cc1	APP 5UTR inh 89.0
CSc1nnc(N2C(=O)C(O)=C(C(=O)c3ccco3)C2c2cccc(Cl)c2)s1 (centres undefined)	none (no result: MT stabilize HCS, BaF3 parental, b-catenin transl, APP 5UTR inh, Ba/F3 V617F tox)
O=C(Nc1ccc2c(c1)CN(Cc1ccccc1O)CC2)C1CCCO1 (centres undefined)	none (no result: MT stabilize HCS, BaF3 parental, b-catenin transl, APP 5UTR inh, Ba/F3 V617F tox)
O=C(O)c1ccc(CN2C(=O)c3ccc(Oc4ccc([N+](=O)[O-])cc4)cc3C2=O)cc1	none (no result: MT stabilize HCS, BaF3 parental, b-catenin transl, APP 5UTR inh, Ba/F3 V617F tox)
COc1ccc(NC(=O)/C(C#N)=C\C=C\c2ccco2)cc1	MT stabilize HCS 19.2
COC(=O)c1[nH]c2cccc(OC)c2c1NC(=O)C(C)N1CCC(C)CC1 (centres undefined)	APP 5UTR inh 66.2
Cc1cc(Cl)ccc1NC(=S)N1CCN(C(=O)c2ccco2)CC1	none (no result: MT stabilize HCS, BaF3 parental, b-catenin transl, APP 5UTR inh, Ba/F3 V617F tox)
Cc1ccc(OCc2nc(C#N)c(NCc3ccc4c(c3)OCO4)o2)cc1	APP 5UTR inh 67.0
Cc1cc(C)nc(NS(=O)(=O)c2ccc(NC(=O)Cc3ccccc3F)cc2)n1	none (no result: MT stabilize HCS, BaF3 parental, b-catenin transl, APP 5UTR inh, Ba/F3 V617F tox)
Oc1ccc(/C=N/Nc2ccnc3cc(Cl)ccc23)cc1O	BaF3 parental 51.5, Ba/F3 V617F tox 85.1 (no result: MT stabilize HCS, APP 5UTR inh)

Source: PubChem BioAssay (several laboratories)
